Data published in ChEMBL document CHEMBL5058577, “EUbOPEN Chemogenomics Library 2 (Multiplex)” (2022).

Tested on: HEK-293T
Assay: Multiplex assay against HEK293T
Assay type: toxicity, cell-based
Settings: human
Method in brief: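 At seeding, live cells were stained with Hoechst33342, BioTracker Green Microtubule Cytoskeleton Dye, MitoTracker Red and Annexin V Alexa Fluor 680. After compound addition they were imaged on a CQ1 microscope at 37°C and 5% CO2, and CellPathfinder machine-learning gating sorted them into Hoechst high-intensity objects or normal cells, with normal cells further split into healthy, pyknosed or fragmented nuclei and pyknosed cells into mitotic or apoptotic. Tubulin, mitochondrial-mass and membrane-permeability phenotypes are given as per cents of cells with healthy nuclei.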

[1] = 12 h, 1 µM, compound concentration 1 uM, replicate 1
[2] = 12 h, 1 µM, compound concentration 1 uM, replicate 2
[3] = 12 h, 10 µM, compound concentration 10 uM, replicate 1
[4] = 12 h, 10 µM, compound concentration 10 uM, replicate 2
[5] = 24 h, 1 µM, compound concentration 1 uM, replicate 1
[6] = 24 h, 1 µM, compound concentration 1 uM, replicate 2
[7] = 24 h, 10 µM, compound concentration 10 uM, replicate 1
[8] = 24 h, 10 µM, compound concentration 10 uM, replicate 2
[9] = 48 h, 1 µM, compound concentration 1 uM, replicate 1
[10] = 48 h, 1 µM, compound concentration 1 uM, replicate 2
[11] = 48 h, 10 µM, compound concentration 10 uM, replicate 1
[12] = 48 h, 10 µM, compound concentration 10 uM, replicate 2

With `CCCOc1ccc2[nH]cc(C3=CCNCC3)c2n1.Cl` the “Population Apoptotic (%)” value [1] was 32%, the “Population Fragmented Nuclei (%)” value [1] was 5% and the “Population Healthy Nuclei (%)” value [1] was 81%. For the same compound, the “Population Hoechst High Intensity Objects (%)” value [1] was 5%, the “Population Membrane Permeable-Phenotype (%)” value [1] was 0% and the “Population Mitochondria Different-Phenotype (%)” value [1] was 41%. For the same compound, the “Population Mitotic Cells (%)” value [1] was 68%, the “Population Normal (%)” value [1] was 94% and the “Population Pyknosed Nuclei (%)” value [1] was 12%. For the same compound, the “Population Tubulin-Different-Phenotype (%)” value [1] was 39%, the “Total Cell Count” value [1] was 416 and the “Population Apoptotic (%)” value [2] was 44%. For the same compound, the “Population Fragmented Nuclei (%)” value [2] was 6%, the “Population Healthy Nuclei (%)” value [2] was 82% and the “Population Hoechst High Intensity Objects (%)” value [2] was 4%. For the same compound, the “Population Mitochondria Different-Phenotype (%)” value [2] was 52%, the “Population Mitotic Cells (%)” value [2] was 55% and the “Population Normal (%)” value [2] was 95%. The “Population Pyknosed Nuclei (%)” value [2] was 10%, the “Population Tubulin-Different-Phenotype (%)” value [2] was 21% and the “Total Cell Count” value [2] was 344. For the same compound, the “Population Apoptotic (%)” value [3] was 43%, the “Population Fragmented Nuclei (%)” value [3] was 5% and the “Population Healthy Nuclei (%)” value [3] was 78%. For the same compound, the “Population Hoechst High Intensity Objects (%)” value [3] was 10%, the “Population Membrane Permeable-Phenotype (%)” value [3] was 0% and the “Population Mitochondria Different-Phenotype (%)” value [3] was 58%. For the same compound, the “Population Mitotic Cells (%)” value [3] was 56%, the “Population Normal (%)” value [3] was 89% and the “Population Pyknosed Nuclei (%)” value [3] was 15%. The “Population Tubulin-Different-Phenotype (%)” value [3] was 41%, the “Total Cell Count” value [3] was 446 and the “Population Apoptotic (%)” value [4] was 55%. The “Population Fragmented Nuclei (%)” value [4] was 6%, the “Population Healthy Nuclei (%)” value [4] was 82% and the “Population Hoechst High Intensity Objects (%)” value [4] was 4%. For the same compound, the “Population Mitochondria Different-Phenotype (%)” value [4] was 76%, the “Population Mitotic Cells (%)” value [4] was 44% and the “Population Normal (%)” value [4] was 95%. For the same compound, the “Population Pyknosed Nuclei (%)” value [4] was 11%, the “Total Cell Count” value [4] was 387 and the “Population Apoptotic (%)” value [5] was 28%. The “Population Fragmented Nuclei (%)” value [5] was 10%, the “Population Healthy Nuclei (%)” value [5] was 76% and the “Population Hoechst High Intensity Objects (%)” value [5] was 3%. For the same compound, the “Population Membrane Permeable-Phenotype (%)” value [5] was 0%, the “Population Mitochondria Different-Phenotype (%)” value [5] was 26% and the “Population Mitotic Cells (%)” value [5] was 71%. For the same compound, the “Population Normal (%)” value [5] was 96%, the “Population Pyknosed Nuclei (%)” value [5] was 12% and the “Population Tubulin-Different-Phenotype (%)” value [5] was 24%. For the same compound, the “Total Cell Count” value [5] was 558, the “Population Apoptotic (%)” value [6] was 35% and the “Population Fragmented Nuclei (%)” value [6] was 9%. For the same compound, the “Population Healthy Nuclei (%)” value [6] was 80%, the “Population Hoechst High Intensity Objects (%)” value [6] was 2% and the “Population Membrane Permeable-Phenotype (%)” value [6] was 1%. For the same compound, the “Population Mitochondria Different-Phenotype (%)” value [6] was 29%, the “Population Mitotic Cells (%)” value [6] was 64% and the “Population Normal (%)” value [6] was 97%. The “Population Pyknosed Nuclei (%)” value [6] was 9%, the “Population Tubulin-Different-Phenotype (%)” value [6] was 14% and the “Total Cell Count” value [6] was 425. The “Population Apoptotic (%)” value [7] was 39%, the “Population Fragmented Nuclei (%)” value [7] was 12% and the “Population Healthy Nuclei (%)” value [7] was 74%. The “Population Hoechst High Intensity Objects (%)” value [7] was 7%, the “Population Membrane Permeable-Phenotype (%)” value [7] was 0% and the “Population Mitochondria Different-Phenotype (%)” value [7] was 50%. The “Population Mitotic Cells (%)” value [7] was 60%, the “Population Normal (%)” value [7] was 92% and the “Population Pyknosed Nuclei (%)” value [7] was 12%. The “Population Tubulin-Different-Phenotype (%)” value [7] was 38%, the “Total Cell Count” value [7] was 583 and the “Population Apoptotic (%)” value [8] was 51%. The “Population Fragmented Nuclei (%)” value [8] was 6%, the “Population Healthy Nuclei (%)” value [8] was 81% and the “Population Hoechst High Intensity Objects (%)” value [8] was 3%. The “Population Mitochondria Different-Phenotype (%)” value [8] was 63%, the “Population Mitotic Cells (%)” value [8] was 48% and the “Population Normal (%)” value [8] was 96%. The “Population Pyknosed Nuclei (%)” value [8] was 11%, the “Population Tubulin-Different-Phenotype (%)” value [8] was 34% and the “Total Cell Count” value [8] was 502. The “Population Apoptotic (%)” value [9] was 17%, the “Population Fragmented Nuclei (%)” value [9] was 13% and the “Population Healthy Nuclei (%)” value [9] was 79%. The “Population Hoechst High Intensity Objects (%)” value [9] was 2%, the “Population Membrane Permeable-Phenotype (%)” value [9] was 0% and the “Population Mitochondria Different-Phenotype (%)” value [9] was 15%. For the same compound, the “Population Mitotic Cells (%)” value [9] was 82%, the “Population Normal (%)” value [9] was 97% and the “Population Pyknosed Nuclei (%)” value [9] was 6%. For the same compound, the “Population Tubulin-Different-Phenotype (%)” value [9] was 12%, the “Total Cell Count” value [9] was 872 and the “Population Apoptotic (%)” value [10] was 38%. The “Population Fragmented Nuclei (%)” value [10] was 9%, the “Population Healthy Nuclei (%)” value [10] was 82% and the “Population Hoechst High Intensity Objects (%)” value [10] was 1%. The “Population Membrane Permeable-Phenotype (%)” value [10] was 1%, the “Population Mitochondria Different-Phenotype (%)” value [10] was 20% and the “Population Mitotic Cells (%)” value [10] was 61%. The “Population Normal (%)” value [10] was 98%, the “Population Pyknosed Nuclei (%)” value [10] was 7% and the “Population Tubulin-Different-Phenotype (%)” value [10] was 9%. The “Total Cell Count” value [10] was 657, the “Population Apoptotic (%)” value [11] was 35% and the “Population Fragmented Nuclei (%)” value [11] was 14%. For the same compound, the “Population Healthy Nuclei (%)” value [11] was 76%, the “Population Hoechst High Intensity Objects (%)” value [11] was 6% and the “Population Membrane Permeable-Phenotype (%)” value [11] was 0%. For the same compound, the “Population Mitochondria Different-Phenotype (%)” value [11] was 41%, the “Population Mitotic Cells (%)” value [11] was 64% and the “Population Normal (%)” value [11] was 93%. The “Population Pyknosed Nuclei (%)” value [11] was 8%, the “Population Tubulin-Different-Phenotype (%)” value [11] was 23% and the “Total Cell Count” value [11] was 776. For the same compound, the “Population Apoptotic (%)” value [12] was 26%, the “Population Fragmented Nuclei (%)” value [12] was 13% and the “Population Healthy Nuclei (%)” value [12] was 80%. For the same compound, the “Population Hoechst High Intensity Objects (%)” value [12] was 5%, the “Population Mitochondria Different-Phenotype (%)” value [12] was 37% and the “Population Mitotic Cells (%)” value [12] was 73%. For the same compound, the “Population Normal (%)” value [12] was 94%, the “Population Pyknosed Nuclei (%)” value [12] was 6% and the “Population Tubulin-Different-Phenotype (%)” value [12] was 20%. The “Total Cell Count” value [12] was 733.
